Data set [1] relates to Leishmania amazonensis promastigotes. The experiment in a line: In vitro activity against promastigotes. It counts as cell-based. The note with it: 72 h; for IC50: Leishmania amazonensis; for MPC (minimal parasiticide concentration): promastigotes, 26 °C, mean ± SD. In a few lines: (§1)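 Strains: L. amazonensis MHOM/77/LTB0016, L. infantum MHOM/FR/78/LEM75, L. braziliensis MHOM/BR/75/M2 903. Log-phase promastigotes at 5 x 10^5/mL in Schneider's with 10% heat-inactivated FBS; compound added from two-fold DMSO stocks (4 mg/mL–3.9 µg/mL), DMSO at most 0.5%. Incubated 72 h at 26 °C. MPC = geometric mean (4 replicates) of concentrations fully stopping motility, by microscope. Then p-nitrophenyl phosphate, 3 h 37 °C, A405, minus parasite-free drug wells. IC50 by Emax sigmoid fit; at least three repeats.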

Data set [2] has as its system Leishmania braziliensis promastigotes. The experiment in a line: In vitro activity against promastigotes. It counts as cell-based. The note with it: 72 h; for IC50: Leishmania braziliensis; for MPC (minimal parasiticide concentration): promastigotes, 26 °C, mean ± SD. The gist of the method: as §1
Data set [3] deals with Leishmania infantum promastigotes. The experiment in a line: In vitro activity against promastigotes. It counts as cell-based. The note with it: 72 h; for IC50: Leishmania infantum; for MPC (minimal parasiticide concentration): promastigotes, 26 °C, mean ± SD. In a few lines:
as §1

Data set [4] has as its system promastigotes of Leishmania amazonensis, Leishmania infantum and Leishmania braziliensis. It counts as cell-based. The following applies: read-out: Average IC50. In a few lines:
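IC50 was measured separately for L. amazonensis, L. infantum and L. braziliensis promastigotes. Each assay: 72 h at 26 °C, phosphatase read-out (p-nitrophenyl phosphate, A405), Emax sigmoid fit. The average IC50 is the arithmetic mean of the three species' IC50 values.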

In data set [5] the test system is intracellular amastigotes. Nature of the data set: Activity against intracellular amastigotes in mouse peritoneal macrophages. It counts as cell-based. The following applies: drug concentrations not toxic to mouse peritoneal macrophages used as host cells; data not shown.
Data set [6] can be described thus: Cytotoxicity against mammalian cells. It counts as cell-based. The following applies: human, HeLa-KB cells (subline of HeLa, ATCC CCL-17). In a few lines:
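HeLa-KB cells seeded at 4 x 10^4/mL in RPMI-1640 with 10% heat-inactivated FCS and held 24 h (5% CO2). Medium was replaced by test compound in fresh medium, 30 µg/mL to 100 ng/mL, in triplicate, with a podophyllotoxin positive control. After 72 h, alamarBlue for 4 h, then fluorescence at 530/585 nm. CC50 from a nonlinear Emax sigmoid fit; at least three repeats.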

For the next data set, the system named is Leishmania amazonensis. Nature of the data set: Mouse model of experimental cutaneous leishmaniasis, lesion size. It counts as in vivo, BALB/c mice. The note with it: furvina 2 mg/Kg, UC245 100 mg/Kg; for average lesion size with respect to the control group: experiment 2: early lesions, intraperitoneal every 12 h for 14 days, 28 days of follow up; for effect on chronic lesions (in words): experiment 3: chronic lesions, 18 weeks post-infection, every 12 h for 14 days. The gist of the method:
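Female BALB/c mice (16-18 g, 6-8 weeks) infected intradermally in the footpad with 5 x 10^6 stationary-phase promastigotes. Intraperitoneal dosing every 12 h for 14 days, test compounds in Miglyol 810. Controls were untreated infected mice and amphotericin B (1 mg/Kg in early lesions; 5 mg/Kg every 48 h in chronic). Lesions measured weekly by Vernier calliper; chronic size taken as dorsoplantar × lateral diameter.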

Four compounds from paper PMC4489446 (Memórias do Instituto Oswaldo Cruz, 2015) can be followed below.

What is called IC50 is the midpoint of a concentration-inhibition curve. Consider `C[C@@H]1[C@H](O)[C@@H](C)/C=C/C=C/C=C/C=C/C=C/C=C/C=C/[C@H](O[C@@H]2O[C@H](C)[C@@H](O)[C@H](N)[C@@H]2O)C[C@@H]2O[C@](O)(C[C@@H](O)C[C@@H](O)[C@H](O)CC[C@@H](O)C[C@@H](O)CC(=O)O[C@H]1C)C[C@H](O)[C@H]2C(=O)O` [Amphotericin B, amphotericin B, reference compound], for which the IC50 in data set [1] turned out to be 0.029 ± 0.005 µM; in data set [2], 0.014 ± 0.003 µM; in data set [3] it was 0.014 ± 0.004 µM. The results for the “MPC (minimal parasiticide concentration)” value in data set [1] (amphotericin B), in data set [2] (amphotericin B) and in data set [3] (amphotericin B) were 55 ± 7 nm, 30 ± 6 nm and 17 ± 5 nm, respectively.
The term CC50 denotes the concentration at which the toxic effect on the cells reaches its halfway point. For the compound `O=[N+]([O-])C(Br)=Cc1ccc(Br)o1` [Furvina, 2-bromo-5-(2-bromo-2-nitrovinyl)-furan], the IC50 in data set [1] is 0.8 ± 0.3 µM; in data set [4] it was 0.97 µM; in data set [2], 0.9 ± 0.4 µM; in data set [3], 1.2 ± 0.3 µM. The “MPC (minimal parasiticide concentration)” value turned out to be 5.2 ± 0.4 µM in data set [1] (complete arrest of motion), 1.7 ± 0.4 µM in data set [2] (complete arrest of motion) and 2.9 ± 0.3 µM in data set [3] (complete arrest of motion). Besides, the “efficacy in reducing the percentage of infected cells” value in data set [5] is “under 50%”. This compound also registered a CC50 at 72 h in data set [6] of 13.6 ± 2.2 µM. Besides, the “average lesion size with respect to the control group” value with Leishmania amazonensis is listed as 59%. Further, the “effect on chronic lesions (in words)” value in the data set with Leishmania amazonensis was “progressively decreased lesion sizes”.
As to `CC(=Cc1ccc(Br)o1)[N+](=O)[O-]` [UC245, 2-bromo-5-(2-methyl-2-nitrovinyl)-furan], the IC50 in data set [1] was determined as 0.9 ± 0.2 µM; in data set [4] it was 0.93 µM; in data set [2] it was 1 ± 0.3 µM; in data set [3], 0.9 ± 0.3 µM. For the same compound, the “MPC (minimal parasiticide concentration)” value was 6.1 ± 0.4 µM in data set [1] (complete arrest of motion), 5.7 ± 0.4 µM in data set [2] (complete arrest of motion) and 2.7 ± 0.4 µM in data set [3] (complete arrest of motion). Also, the “efficacy in reducing the percentage of infected cells” value in data set [5] is “under 50%”. In data set [6], this compound returned a CC50 at 72 h of 16.7 ± 1.8 µM. Moreover, the “average lesion size with respect to the control group” value in the data set on Leishmania amazonensis came to 55%. Besides, in the data set on Leishmania amazonensis, the “effect on chronic lesions (in words)” value is listed as “did not show any efficacy”.
As to `COc1cc([C@@H]2c3cc4c(cc3[C@H](O)[C@H]3COC(=O)[C@H]23)OCO4)cc(OC)c1OC` [podophyllotoxin, reference compound], in data set [6], it took 0.0053 ± 0.0014 µM to reach half-maximal cytotoxicity (CC50 at 72 h).
